Data as given in article PMC3401020 (Bioorganic & medicinal chemistry, 2011).

Experiments:
[1] = NMR stability measurements in wet methanol; assay type: physicochemical; settings: assay timescale
COX-1 [2] = molecular target: T1, COX-1 (Ovis aries, UniProt P05979); test: COX-1 inhibition, conversion of [14C]-arachidonic acid to [14C]-prostaglandins; assay type: biochemical, ovine; settings: 25 μM concentration
T1 sequence (P05979 25-600): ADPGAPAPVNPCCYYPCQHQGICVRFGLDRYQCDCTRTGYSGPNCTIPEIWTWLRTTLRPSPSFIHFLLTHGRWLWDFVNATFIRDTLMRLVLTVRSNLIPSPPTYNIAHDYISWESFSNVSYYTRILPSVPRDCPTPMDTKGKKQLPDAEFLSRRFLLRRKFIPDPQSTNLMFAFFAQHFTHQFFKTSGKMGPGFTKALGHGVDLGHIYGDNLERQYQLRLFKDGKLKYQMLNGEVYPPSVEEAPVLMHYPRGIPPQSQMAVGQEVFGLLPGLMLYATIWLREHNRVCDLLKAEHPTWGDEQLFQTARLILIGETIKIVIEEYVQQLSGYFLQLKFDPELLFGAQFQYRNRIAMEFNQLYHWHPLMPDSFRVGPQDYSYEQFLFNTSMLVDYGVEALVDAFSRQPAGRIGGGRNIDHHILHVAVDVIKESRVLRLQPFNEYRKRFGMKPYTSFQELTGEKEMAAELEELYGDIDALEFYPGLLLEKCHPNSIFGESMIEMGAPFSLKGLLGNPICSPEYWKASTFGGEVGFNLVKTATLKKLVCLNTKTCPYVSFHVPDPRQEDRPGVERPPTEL
How it was run: (§1)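 Carbaborane esters of indomethacin screened at 25 μM against ovine COX-1 and murine COX-2, measuring conversion of [14C]-arachidonic acid to [14C]-prostaglandins. Reactions were stopped, then substrate consumption was read by thin-layer chromatography.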

COX-2 = molecular target: T2, COX-2 (Mus musculus, UniProt Q05769); test: COX-2 inhibition, conversion of [14C]-arachidonic acid to [14C]-prostaglandins; assay type: biochemical, murine; settings: 25 μM concentration
T2 sequence (Q05769 18-604): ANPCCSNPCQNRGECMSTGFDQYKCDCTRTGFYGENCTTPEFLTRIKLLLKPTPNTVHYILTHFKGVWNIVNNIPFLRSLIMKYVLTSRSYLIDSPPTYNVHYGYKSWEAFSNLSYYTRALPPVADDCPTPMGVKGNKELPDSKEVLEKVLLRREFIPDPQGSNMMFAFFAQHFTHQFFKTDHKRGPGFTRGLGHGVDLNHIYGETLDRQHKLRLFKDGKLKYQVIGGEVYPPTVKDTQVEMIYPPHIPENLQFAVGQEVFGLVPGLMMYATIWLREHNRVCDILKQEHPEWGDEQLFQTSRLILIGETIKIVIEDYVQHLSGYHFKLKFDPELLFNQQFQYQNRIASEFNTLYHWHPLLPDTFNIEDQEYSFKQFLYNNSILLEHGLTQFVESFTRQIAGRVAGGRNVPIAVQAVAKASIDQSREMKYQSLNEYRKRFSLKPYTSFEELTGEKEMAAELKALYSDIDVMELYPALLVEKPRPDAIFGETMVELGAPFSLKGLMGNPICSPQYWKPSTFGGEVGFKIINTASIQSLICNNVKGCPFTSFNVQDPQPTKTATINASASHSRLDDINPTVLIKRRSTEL
How it was run: as §1

COX-1 [3] = molecular target: T1, COX-1; settings: already reported; cited from earlier work

Compound	stability in wet methanol (NMR) [1]	COX-1 inhibition in screen (COX-1 [2])	COX-2 inhibition in screen (COX-2)	IC50 COX-1 (COX-1 [3])
2-{1-[(4-Chlorophenyl)carbonyl]-5-methoxy-2-methyl-1H-indol-3-yl}acetic acid 1-(1,2-dicarba-closo-dodecaboranyl) ester [5o]	stable	by far the best COX-inhibition	by far the best COX-inhibition	–
COc1ccc2c(c1)c(CC(=O)Oc1ccccc1)c(C)n2C(=O)c1ccc(Cl)cc1 [compound 10]	–	–	–	inactive
